Test results from ChEMBL document CHEMBL3616409, “Optimization of a small molecule probe that restores e-cadherin expression” (Bioorg Med Chem Lett, 2015).

Columns and labels:
[1] = Restoration of e-cadherin expression in human SW620 cells at 10 uM by in-cell-western assay relative to control; format: functional, cell-based; conditions: SW-620
In short: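 In-Cell-Western immunofluorescence read-out of e-cadherin in SW620 colon carcinoma cells after treatment at 10 μM; value is average fold change from two assessments.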

[2] = Restoration of e-cadherin expression in human SW620 cells by in-cell-western assay; format: functional, cell-based; conditions: SW-620
[3] = Intrinsic clearance in human microsomes; format: ADME, Microsome
Cytochrome P450 1A2 = target: T1, Cytochrome P450 1A2 (Homo sapiens, UniProt P05177); assay: Inhibition of CYP1A2 (unknown origin); format: ADME
T1 sequence (P05177 whole entry): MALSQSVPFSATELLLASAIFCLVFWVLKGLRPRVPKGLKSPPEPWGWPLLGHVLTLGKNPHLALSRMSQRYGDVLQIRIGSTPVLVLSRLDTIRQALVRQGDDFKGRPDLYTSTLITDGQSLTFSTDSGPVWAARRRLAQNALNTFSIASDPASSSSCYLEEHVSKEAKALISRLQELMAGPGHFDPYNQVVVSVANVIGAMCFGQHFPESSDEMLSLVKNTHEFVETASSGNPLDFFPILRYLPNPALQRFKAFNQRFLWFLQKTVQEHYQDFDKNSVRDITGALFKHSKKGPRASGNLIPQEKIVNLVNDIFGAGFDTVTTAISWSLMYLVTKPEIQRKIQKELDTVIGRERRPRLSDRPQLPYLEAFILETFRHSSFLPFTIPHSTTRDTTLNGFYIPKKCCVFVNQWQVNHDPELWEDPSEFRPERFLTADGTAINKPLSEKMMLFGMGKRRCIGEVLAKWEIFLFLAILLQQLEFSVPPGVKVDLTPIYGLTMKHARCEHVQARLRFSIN
In short: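 CYP1A2 was assessed in a P450 isozyme panel with 3A4, 2C9 and 2D6. The compound was tested at 30 μM, and the value is reported as a threshold relative to that concentration.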

[4] = Half life in Sprague-Dawley rat at 1 mg/kg, iv; format: ADME, organism-based; conditions: in vivo
In short: (§1)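 Single 1 mg/kg intravenous dose in male Sprague-Dawley rats; clearance and half-life from plasma pharmacokinetics.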

Cytochrome P450 2C9 = Cytochrome P450 2C9 (Homo sapiens, UniProt P11712); assay: Inhibition of CYP2C9 (unknown origin); format: ADME
[5] = Fraction unbound in human; format: ADME, organism-based; conditions: in vivo
[6] = Fraction unbound in rat; format: ADME, organism-based; conditions: in vivo
Rattus norvegicus = assay: Clearance in Sprague-Dawley rat at 1 mg/kg, iv; format: ADME, organism-based; conditions: in vivo; in short: as §1
[7] = Intrinsic clearance in rat microsomes; format: ADME, Microsome
[8] = Intrinsic clearance in mouse microsomes; format: ADME, Microsome
[9] = Fraction unbound in mouse; format: ADME, organism-based; conditions: in vivo
Cytochrome P450 3A4 = Cytochrome P450 3A4 (Homo sapiens, UniProt P08684); assay: Inhibition of CYP3A4 (unknown origin); format: ADME
Cytochrome P450 2D6 = Cytochrome P450 2D6 (Homo sapiens, UniProt P10635); assay: Inhibition of CYP2D6 (unknown origin); format: ADME
Cytochrome P450 2D6, sequence (P10635 whole entry): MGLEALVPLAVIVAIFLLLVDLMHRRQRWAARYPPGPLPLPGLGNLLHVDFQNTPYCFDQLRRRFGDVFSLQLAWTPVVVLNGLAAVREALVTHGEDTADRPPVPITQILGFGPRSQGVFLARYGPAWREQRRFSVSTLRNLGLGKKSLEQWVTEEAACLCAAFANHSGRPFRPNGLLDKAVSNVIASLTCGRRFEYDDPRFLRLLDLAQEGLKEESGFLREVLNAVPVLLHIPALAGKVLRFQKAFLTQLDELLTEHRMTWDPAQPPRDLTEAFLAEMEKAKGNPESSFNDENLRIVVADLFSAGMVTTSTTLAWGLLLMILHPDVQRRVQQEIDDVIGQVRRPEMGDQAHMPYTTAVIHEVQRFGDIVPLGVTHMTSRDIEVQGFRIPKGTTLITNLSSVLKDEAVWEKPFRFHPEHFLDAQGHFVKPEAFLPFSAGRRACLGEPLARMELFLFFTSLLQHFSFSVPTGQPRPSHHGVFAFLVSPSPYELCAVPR

Cytochrome P450 3A4, sequence (P08684 whole entry): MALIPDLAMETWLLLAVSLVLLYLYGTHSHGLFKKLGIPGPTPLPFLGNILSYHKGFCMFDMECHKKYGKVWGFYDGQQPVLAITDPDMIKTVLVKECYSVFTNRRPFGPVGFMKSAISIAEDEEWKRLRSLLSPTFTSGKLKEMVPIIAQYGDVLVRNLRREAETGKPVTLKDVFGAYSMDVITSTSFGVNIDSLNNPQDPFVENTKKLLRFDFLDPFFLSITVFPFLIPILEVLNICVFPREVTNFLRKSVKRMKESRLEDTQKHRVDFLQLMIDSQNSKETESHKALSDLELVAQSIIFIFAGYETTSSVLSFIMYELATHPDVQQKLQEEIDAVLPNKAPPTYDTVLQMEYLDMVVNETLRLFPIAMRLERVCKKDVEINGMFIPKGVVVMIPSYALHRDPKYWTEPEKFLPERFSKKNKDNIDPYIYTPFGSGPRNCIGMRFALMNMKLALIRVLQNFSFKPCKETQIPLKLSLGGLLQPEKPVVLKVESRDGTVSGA
Cytochrome P450 2C9, sequence (P11712 whole entry): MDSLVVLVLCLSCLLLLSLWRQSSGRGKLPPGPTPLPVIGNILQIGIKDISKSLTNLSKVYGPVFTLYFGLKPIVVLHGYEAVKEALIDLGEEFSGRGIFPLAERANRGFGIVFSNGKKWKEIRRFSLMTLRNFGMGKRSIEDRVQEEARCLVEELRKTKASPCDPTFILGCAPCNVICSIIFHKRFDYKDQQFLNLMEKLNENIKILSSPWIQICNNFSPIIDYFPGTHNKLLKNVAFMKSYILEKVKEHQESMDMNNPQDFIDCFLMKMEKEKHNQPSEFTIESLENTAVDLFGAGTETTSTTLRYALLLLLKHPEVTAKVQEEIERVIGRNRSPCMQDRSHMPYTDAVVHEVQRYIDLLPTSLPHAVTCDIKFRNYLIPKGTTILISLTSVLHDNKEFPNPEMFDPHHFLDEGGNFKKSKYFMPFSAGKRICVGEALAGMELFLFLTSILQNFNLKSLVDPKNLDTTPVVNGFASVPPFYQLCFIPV

O=C(NCCCNC(=O)c1cc(Br)ccc1O)c1cc(-c2ccccc2)on1
fold change (FC) [1]: 2.43

Cc1c(C(=O)NCCCCc2ccncc2)nn(C)c1-c1ccccc1
fold change (FC) [1]: 0.75

Nc1cncc(C(=O)NCCCCNC(=O)c2cc(-c3cccs3)on2)n1
EC50 [2]: 5.6 µM

O=C(NCCCCNC(=O)c1cc(I)ccc1O)c1cc(-c2ccccc2)on1
fold change (FC) [1]: 2.43

Cc1cc(CNCCCNC(=O)c2cc(-c3ccccc3)on2)on1
fold change (FC) [1]: 3.4

O=C(NCCCn1ccnc1)c1noc2ccccc12
fold change (FC) [1]: 1.21

O=C(Cc1c[nH]c2ccccc12)NCCCCNC(=O)c1cc(-c2ccccc2)on1
EC50 [2]: 12.6 µM

O=C(NCCCCNC(=O)c1cccnc1O)c1cc(-c2ccccc2)on1
clearance [3]: 0 mL/min/kg
IC50 (Cytochrome P450 1A2): > 30 µM
half-life [4]: 7.6 h
IC50 (Cytochrome P450 2C9): > 30 µM
Fu [5]: 0.01
Fu [6]: 0.11
clearance (Rattus norvegicus): 18 mL/min/kg
clearance [7]: 33 mL/min/kg
fold change (FC) [1]: 5.23
clearance [8]: 180 mL/min/kg
Fu [9]: 0.19
IC50 (Cytochrome P450 3A4): > 30 µM
IC50 (Cytochrome P450 2D6): > 30 µM

O=C(NCCCNC(=O)c1nccs1)c1cc(-c2ccccc2)on1
EC50 [2]: 4.8 µM

O=C(NCCCCc1ccncc1)c1cc(-c2ccco2)on1
EC50 [2]: 4.7 µM

O=C(NCCCNCc1ccccn1)c1cc(-c2ccccc2)on1
fold change (FC) [1]: 2.52

[N-]=[N+]=Nc1ccnc(NCCCNC(=O)c2cc(-c3ccccc3)on2)n1
EC50 [2]: 5.3 µM

O=C(NCCCNCc1c[nH]c2ncccc12)c1cc(-c2ccccc2)on1
fold change (FC) [1]: 1.67

O=C(NCCCCNC(=O)c1ccc(Cl)o1)c1cc(-c2ccccc2)on1
EC50 [2]: 4.6 µM

O=C(NCCCNCc1c[nH]c2ccccc12)c1cc(-c2ccccc2)on1
fold change (FC) [1]: 1.44

O=C(NCCCNCc1ccc(O)cc1O)c1cc(-c2ccccc2)on1
fold change (FC) [1]: 2.33

O=C(NCCCCNC(=O)c1cc(-c2ccccc2)on1)c1cocn1
fold change (FC) [1]: 3.35

Cn1nc(C(=O)NCCCCc2ccncc2)cc1-c1ccccc1
fold change (FC) [1]: 1.38

O=C(NCCCCNC(=O)c1cc(-c2cccs2)on1)c1cccnc1
EC50 [2]: 5 µM

O=C(NCCCNCc1ccccc1O)c1cc(-c2ccccc2)on1
fold change (FC) [1]: 3.59

Cc1ncc(CNCCCNC(=O)c2cc(-c3ccccc3)on2)o1
fold change (FC) [1]: 1.5

O=C(NCCCNC(=O)c1n[nH]c2ccccc12)c1cc(-c2ccccc2)on1
fold change (FC) [1]: 1.62

N#Cc1ccnc(NCCCNC(=O)c2cc(-c3ccccc3)on2)c1
EC50 [2]: 12 µM

O=C(Cc1ccccc1O)NCCCNC(=O)c1cc(-c2ccccc2)on1
EC50 [2]: 3.7 µM

O=C(NCCCN1CCOCC1)c1n[nH]c2ccccc12
fold change (FC) [1]: 0.63

O=C(NCCCCNC(=O)c1cc(-c2ccccc2)on1)c1cscn1
fold change (FC) [1]: 3.7

O=C(NCCCNC(=O)c1cc(-c2ccccc2)on1)c1cccnc1
fold change (FC) [1]: 3.05

O=C(NCCCNCc1cccnc1)c1cc(-c2ccccc2)on1
fold change (FC) [1]: 3.06

O=C(NCCCNC(=O)c1cc(-c2ccccc2)[nH]n1)c1ccncc1
fold change (FC) [1]: 1.29

O=C(NCCCCNC(=O)c1cc(-c2ccccc2)on1)c1ccc(O)c(O)c1
fold change (FC) [1]: 2.69

CC(CNC(=O)c1cc(-c2cccs2)on1)c1ccncc1 (stereo unspecified)
fold change (FC) [1]: 0.32

O=C(NCCCCNC(=O)c1c[nH]c2ccccc12)c1cc(-c2ccccc2)on1
fold change (FC) [1]: 2.39

O=C(NCCCNC(=O)c1cc(-c2ccccc2)on1)c1ccncc1
EC50 [2]: 8.8 µM

Cc1ccc(C(=O)NCCCCNC(=O)c2cc(-c3ccccc3)on2)c(O)n1
EC50 [2]: 5.6 µM

COc1cncc(CNCCCNC(=O)c2cc(-c3ccccc3)on2)c1
fold change (FC) [1]: 3.58

O=C(NCCCNCc1ccc(O)c(O)c1)c1cc(-c2ccccc2)on1
fold change (FC) [1]: 1.54

O=C(NCCCCNC(=O)c1cc(-c2ccccc2)on1)c1cccnc1
EC50 [2]: 7.1 µM

CC(=O)n1cc(CNCCCNC(=O)c2cc(-c3ccccc3)on2)c2ccccc21
EC50 [2]: 15 µM

O=C(NCCCCNC(=O)c1cccs1)c1cc(-c2cccs2)on1
fold change (FC) [1]: 3.04
